Measured values taken from ChEMBL document CHEMBL4330148, “Discovery and Characterization of Cyclic and Acyclic Trypsin Inhibitors from Momordica dioica” (J Nat Prod, 2019).
Calls of active or inactive are those of the source. The calls are words filed in the database; no cut-off is given here. Bridge positions count the residues as written; N and C are the ends. Peptide text beside a SMILES is read from it.

Key:
HT-29 = assay: Cytotoxicity against human HT-29 cells after 24 hrs by MTT assay; type: cell-based; conditions: ht-29, 24 h
Procedure, shortened: (§1)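 HT-29, MCF7 and PC-3 cells were grown in DMEM with 10% FBS and 1% penicillin–streptomycin at 37 °C under 5% CO2. They were seeded at 2000 cells/well and grown 24 h. Peptides were added in triplicate at final concentrations of 0.05–100 μM for 24 h. 1% Triton X-100 and medium alone served as controls. MTT (5 mg/mL in PBS) was added for 4 h, formazan was dissolved in DMSO, and absorbance was read at 570 nm.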

[1] = Stability in 100% human serum at 30 uM after 24 hrs by RP-HPLC analysis; type: ADME, cell-free
MCF7 = assay: Cytotoxicity against human MCF7 cells after 24 hrs by MTT assay; type: cell-based; conditions: mcf7, 24 h; procedure, shortened: as §1
[2] = Cytotoxicity against Spodoptera frugiperda Sf9 cells after 3 hrs by MTT assay; conditions: sf9, 3 h
PC-3 = assay: Cytotoxicity against human PC3 cells after 24 hrs by MTT assay; type: cell-based; conditions: pc-3, 24 h; procedure, shortened: as §1
Bos taurus = species on record: Bos taurus; assay: Inhibition of bovine pancreatic trypsin at 0.1 to 100 uM preincubated for 30 mins followed by L-BAPNA substrate addition and measured after 10 mins
Procedure, shortened: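 Bovine pancreatic trypsin was dissolved in 1 mM HCl and diluted to 0.45 mg/mL in 50 mM Tris, 20 mM CaCl2, pH 8.2. Peptides (1 mM stock, eight-point 2-fold dilutions) were preincubated with trypsin for 30 min at 37 °C. L-BAPNA (0.435 mg/mL, 1% DMSO) was added for 10 min at room temperature, the reaction was stopped with 30% HOAc, and A410 was read. MCoTI-II was the reference inhibitor. Triplicate.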

[3] = Drug metabolism in 100% human serum at 30 uM up to 4 hrs by RP-HPLC analysis; type: ADME, cell-free

Row | Compound | Activity (HT-29) | Stability [1] | Activity (MCF7) | Activity [2] | Activity (PC-3) | inhibition (Bos taurus) | Drug metabolism [3]
1 | CC[C@H](C)[C@@H]1NC(=O)[C@H](CCCNC(=N)N)NC(=O)[C@@H]2CCCN2C(=O)[C@@H]2CSSC[C@@H]3NC(=O)[C@H](C)NC(=O)CNC(=O)[C@@H]4CCCN4C(=O)[C@@H]4CSSC[C@H](NC(=O)[C@H](Cc5ccc(O)cc5)NC(=O)CNC(=O)[C@H](CC(N)=O)NC(=O)CNC(=O)[C@H](CCCNC(=N)N)NC(=O)[C@H](CSSC[C@H](NC(=O)[C@H](CCCCN)NC(=O)[C@H](CCCCN)NC(=O)[C@H](CC(C)C)NC1=O)C(=O)N[C@@H](CCCNC(=N)N)C(=O)N[C@@H](CCCNC(=N)N)C(=O)N[C@@H](CC(=O)O)C(=O)N[C@@H](CO)C(=O)N[C@@H](CC(=O)O)C(=O)N4)NC(=O)[C@H](C(C)C)NC3=O)C(=O)NCC(=O)N[C@@H](CO)C(=O)NCC(=O)N[C@@H](CO)C(=O)N[C@@H](CC(=O)O)C(=O)NCC(=O)NCC(=O)N[C@@H](C)C(=O)N2 | Non-Toxic | Stable | Non-Toxic | Non-Toxic | Non-Toxic | Active | 
2 | CC[C@H](C)[C@@H]1NC(=O)[C@H](CCCCN)NC(=O)[C@@H]2CCCN2C(=O)[C@@H]2CSSC[C@@H]3NC(=O)[C@H](C)NC(=O)CNC(=O)[C@@H]4CCCN4C(=O)[C@@H]4CSSC[C@H](NC(=O)[C@H](Cc5ccc(O)cc5)NC(=O)CNC(=O)[C@H](CC(N)=O)NC(=O)CNC(=O)[C@H](CCC(N)=O)NC(=O)[C@H](CSSC[C@H](NC(=O)[C@H](CCCCN)NC(=O)[C@H](CCC(N)=O)NC(=O)[C@H](CC(C)C)NC1=O)C(=O)N[C@@H](CCCNC(=N)N)C(=O)N[C@@H](CCCNC(=N)N)C(=O)N[C@@H](CC(=O)O)C(=O)N[C@@H](CO)C(=O)N[C@@H](CC(=O)O)C(=O)N4)NC(=O)[C@H](C(C)C)NC3=O)C(=O)NCC(=O)N[C@@H](CO)C(=O)NCC(=O)N[C@@H](CO)C(=O)N[C@@H](CC(=O)O)C(=O)NCC(=O)NCC(=O)N[C@@H](C)C(=O)N2 | Non-Toxic | Stable | Non-Toxic | Non-Toxic | Non-Toxic |  | 
3 | CC[C@H](C)[C@@H]1NC(=O)[C@@H]2CSSC[C@H](NC(=O)[C@@H](NC(=O)[C@@H](CCCNC(=N)N)NC(=O)C3CCC(=O)N3)C(C)C)C(=O)N3CCC[C@H]3C(=O)N[C@@H](CCCNC(=N)N)C(=O)N[C@@H]([C@@H](C)CC)C(=O)N[C@@H](CC(C)C)C(=O)N[C@@H](CCCCN)C(=O)N[C@@H](CCCCN)C(=O)N[C@H]3CSSC[C@H](NC1=O)C(=O)N[C@@H](CCC(N)=O)C(=O)NCC(=O)N[C@@H](CC(N)=O)C(=O)NCC(=O)N[C@@H](Cc1ccc(O)cc1)C(=O)N[C@H](C(=O)NCC(N)=O)CSSC[C@H](NC(=O)[C@H](CC(=O)O)NC(=O)[C@H](CO)NC(=O)[C@H](CC(=O)O)NC(=O)[C@H](CCCNC(=N)N)NC(=O)[C@H](CCCNC(=N)N)NC3=O)C(=O)N1CCC[C@H]1C(=O)NCC(=O)N[C@@H](CCC(=O)O)C(=O)N2 (some centres not stated) |  |  |  |  |  | Active | 
4 | H-WQELYQLKY-OH |  |  |  |  |  |  | Metabolite_Detected
5 | CC[C@H](C)[C@@H]1NC(=O)[C@H](CCCNC(=N)N)NC(=O)[C@@H]2CCCN2C(=O)[C@@H]2CSSC[C@@H]3NC(=O)[C@H](C)NC(=O)[C@H](CO)NC(=O)[C@@H]4CCCN4C(=O)[C@@H]4CSSC[C@H](NC(=O)[C@H](Cc5ccc(O)cc5)NC(=O)CNC(=O)[C@H](CC(N)=O)NC(=O)CNC(=O)[C@H](CCC(N)=O)NC(=O)[C@H](CSSC[C@H](NC(=O)[C@H](CCCCN)NC(=O)[C@H](CCC(N)=O)NC(=O)[C@H](CC(C)C)NC1=O)C(=O)N[C@@H](CCCNC(=N)N)C(=O)N[C@@H](CCCNC(=N)N)C(=O)N[C@@H](CC(N)=O)C(=O)N[C@@H](CO)C(=O)N[C@@H](CC(=O)O)C(=O)N4)NC(=O)[C@H](C(C)C)NC3=O)C(=O)NCC(=O)N[C@@H](CO)C(=O)NCC(=O)N[C@@H](CO)C(=O)N[C@@H](CC(=O)O)C(=O)NCC(=O)NCC(=O)N[C@@H](C)C(=O)N2 | Non-Toxic | Stable | Non-Toxic | Non-Toxic | Non-Toxic |  | 
6 | CC[C@H](C)[C@@H]1NC(=O)[C@H](CCCNC(=N)N)NC(=O)[C@@H]2CCCN2C(=O)[C@@H]2CSSC[C@@H]3NC(=O)[C@H](C)NC(=O)[C@H](CO)NC(=O)[C@@H]4CCCN4C(=O)[C@@H]4CSSC[C@H](NC(=O)[C@H](Cc5ccc(O)cc5)NC(=O)CNC(=O)[C@H](CC(N)=O)NC(=O)CNC(=O)[C@H](CCC(N)=O)NC(=O)[C@H](CSSC[C@H](NC(=O)[C@H](CCCCN)NC(=O)[C@H](CCC(N)=O)NC(=O)[C@H](CC(C)C)NC1=O)C(=O)N[C@@H](CCCNC(=N)N)C(=O)N[C@@H](CCCNC(=N)N)C(=O)N[C@@H](CC(N)=O)C(=O)N[C@@H](CO)C(=O)N[C@@H](CC(=O)O)C(=O)N4)NC(=O)[C@H](C(C)C)NC3=O)C(=O)NCC(=O)N[C@@H](CO)C(=O)NCC(=O)N[C@@H](CO)C(=O)N[C@H](CC(=O)O)C(=O)NCC(=O)NCC(=O)N[C@@H](C)C(=O)N2 |  |  |  |  |  | Active | 
7 | CC[C@H](C)[C@@H]1NC(=O)[C@H](CCCCN)NC(=O)[C@@H]2CCCN2C(=O)[C@@H]2CSSC[C@@H]3NC(=O)[C@H](C)NC(=O)CNC(=O)[C@@H]4CCCN4C(=O)[C@@H]4CSSC[C@H](NC(=O)[C@H](Cc5ccc(O)cc5)NC(=O)CNC(=O)[C@H](CC(N)=O)NC(=O)CNC(=O)[C@H](CCC(N)=O)NC(=O)[C@H](CSSC[C@H](NC(=O)[C@H](CCCCN)NC(=O)[C@H](CCC(N)=O)NC(=O)[C@H](CC(C)C)NC1=O)C(=O)N[C@@H](CCCNC(=N)N)C(=O)N[C@@H](CCCNC(=N)N)C(=O)N[C@@H](CC(=O)O)C(=O)N[C@@H](CO)C(=O)N[C@@H](CC(=O)O)C(=O)N4)NC(=O)[C@H](C(C)C)NC3=O)C(=O)NCC(=O)N[C@@H](CO)C(=O)NCC(=O)N[C@@H](CO)C(=O)N[C@H](CC(=O)O)C(=O)NCC(=O)NCC(=O)N[C@@H](C)C(=O)N2 |  |  |  |  |  | Active | 
8 | CC[C@H](C)[C@@H]1NC(=O)[C@@H]2CSSC[C@H](NC(=O)[C@@H](NC(=O)[C@H](CCCNC(=N)N)NC(=O)[C@@H]3CCC(=O)N3)C(C)C)C(=O)N3CCC[C@H]3C(=O)N[C@@H](CCCNC(=N)N)C(=O)N[C@@H]([C@@H](C)CC)C(=O)N[C@@H](CC(C)C)C(=O)N[C@@H](CCCCN)C(=O)N[C@@H](CCCCN)C(=O)N[C@H]3CSSC[C@H](NC1=O)C(=O)N[C@@H](CCC(N)=O)C(=O)NCC(=O)N[C@@H](CC(N)=O)C(=O)NCC(=O)N[C@@H](Cc1ccc(O)cc1)C(=O)N[C@H](C(=O)NCC(N)=O)CSSC[C@H](NC(=O)[C@H](CC(=O)O)NC(=O)[C@H](CO)NC(=O)[C@H](CC(=O)O)NC(=O)[C@H](CCCNC(=N)N)NC(=O)[C@H](CCCNC(=N)N)NC3=O)C(=O)N1CCC[C@H]1C(=O)NCC(=O)N[C@@H](CCC(=O)O)C(=O)N2 | Non-Toxic | Stable | Non-Toxic | Non-Toxic | Non-Toxic |  | 
9 | CC[C@H](C)[C@@H]1NC(=O)[C@@H]2CSSC[C@@H]3NC(=O)[C@H](C)NC(=O)CNC(=O)CNC(=O)[C@H](CC(=O)O)NC(=O)[C@H](CO)NC(=O)CNC(=O)[C@H](CO)NC(=O)CNC(=O)[C@@H]4CSSC[C@H](NC(=O)[C@H](CC(=O)O)NC(=O)[C@H](CO)NC(=O)[C@H](CC(=O)O)NC(=O)[C@H](CCCNC(=N)N)NC(=O)[C@H](CCCNC(=N)N)NC(=O)[C@H](CSSC[C@H](NC1=O)C(=O)N[C@@H](CCC(N)=O)C(=O)NCC(=O)N[C@@H](CC(N)=O)C(=O)NCC(=O)N[C@@H](Cc1ccc(O)cc1)C(=O)N4)NC(=O)[C@H](CCCCN)NC(=O)[C@H](CCCCN)NC(=O)[C@H](CC(C)C)NC(=O)[C@H]([C@@H](C)CC)NC(=O)[C@H](CCCNC(=N)N)NC(=O)[C@@H]1CCCN1C3=O)C(=O)N1CCC[C@H]1C(=O)N[C@@H](CO)C(=O)N[C@@H](C)C(=O)N2 | Non-Toxic | Stable | Non-Toxic | Non-Toxic | Non-Toxic | Active | 
10 | CC[C@H](C)[C@@H]1NC(=O)[C@@H]2CSSC[C@@H]3NC(=O)[C@H](C)NC(=O)CNC(=O)CNC(=O)[C@H](CC(=O)O)NC(=O)[C@H](CO)NC(=O)CNC(=O)[C@H](CO)NC(=O)CNC(=O)[C@@H]4CSSC[C@H](NC(=O)[C@H](CC(=O)O)NC(=O)[C@H](CO)NC(=O)[C@H](CC(=O)O)NC(=O)[C@H](CCCNC(=N)N)NC(=O)[C@H](CCCNC(=N)N)NC(=O)[C@H](CSSC[C@H](NC1=O)C(=O)N[C@@H](CCCNC(=N)N)C(=O)NCC(=O)N[C@@H](CC(N)=O)C(=O)NCC(=O)N[C@@H](Cc1ccc(O)cc1)C(=O)N4)NC(=O)[C@H](CCCNC(=N)N)NC(=O)[C@H](CCC(N)=O)NC(=O)[C@H](CC(C)C)NC(=O)[C@H]([C@@H](C)CC)NC(=O)[C@H](CCCCN)NC(=O)[C@@H]1CCCN1C3=O)C(=O)N1CCC[C@H]1C(=O)NCC(=O)N[C@@H](C)C(=O)N2 (cyclo(ACICRGNGYCGSGSDGGACPKILQRCRRDSDCPG); disulfide 2-19, 4-26, 10-32) | Non-Toxic | Stable | Non-Toxic | Non-Toxic | Non-Toxic | Active | 
